Assay results from ChEMBL document CHEMBL1156980, “Synthesis and biological evaluation of 8-oxoadenine derivatives as toll-like receptor 7 agonists introducing the antedrug concept” (J Med Chem, 2010).
Activity calls are given as the source filed them. The rule behind the calls is not given here.

Experiments:
[1] = molecular target: T1, Toll-like receptor 7 (Homo sapiens, UniProt Q9NYK1); assay: Agonist activity at human TLR7 expressed in HEK293 cells coexpressing pNiFty2-SEAP reporter by reporter gene assay; assay type: functional, cell-based
T1 sequence (Q9NYK1 whole entry): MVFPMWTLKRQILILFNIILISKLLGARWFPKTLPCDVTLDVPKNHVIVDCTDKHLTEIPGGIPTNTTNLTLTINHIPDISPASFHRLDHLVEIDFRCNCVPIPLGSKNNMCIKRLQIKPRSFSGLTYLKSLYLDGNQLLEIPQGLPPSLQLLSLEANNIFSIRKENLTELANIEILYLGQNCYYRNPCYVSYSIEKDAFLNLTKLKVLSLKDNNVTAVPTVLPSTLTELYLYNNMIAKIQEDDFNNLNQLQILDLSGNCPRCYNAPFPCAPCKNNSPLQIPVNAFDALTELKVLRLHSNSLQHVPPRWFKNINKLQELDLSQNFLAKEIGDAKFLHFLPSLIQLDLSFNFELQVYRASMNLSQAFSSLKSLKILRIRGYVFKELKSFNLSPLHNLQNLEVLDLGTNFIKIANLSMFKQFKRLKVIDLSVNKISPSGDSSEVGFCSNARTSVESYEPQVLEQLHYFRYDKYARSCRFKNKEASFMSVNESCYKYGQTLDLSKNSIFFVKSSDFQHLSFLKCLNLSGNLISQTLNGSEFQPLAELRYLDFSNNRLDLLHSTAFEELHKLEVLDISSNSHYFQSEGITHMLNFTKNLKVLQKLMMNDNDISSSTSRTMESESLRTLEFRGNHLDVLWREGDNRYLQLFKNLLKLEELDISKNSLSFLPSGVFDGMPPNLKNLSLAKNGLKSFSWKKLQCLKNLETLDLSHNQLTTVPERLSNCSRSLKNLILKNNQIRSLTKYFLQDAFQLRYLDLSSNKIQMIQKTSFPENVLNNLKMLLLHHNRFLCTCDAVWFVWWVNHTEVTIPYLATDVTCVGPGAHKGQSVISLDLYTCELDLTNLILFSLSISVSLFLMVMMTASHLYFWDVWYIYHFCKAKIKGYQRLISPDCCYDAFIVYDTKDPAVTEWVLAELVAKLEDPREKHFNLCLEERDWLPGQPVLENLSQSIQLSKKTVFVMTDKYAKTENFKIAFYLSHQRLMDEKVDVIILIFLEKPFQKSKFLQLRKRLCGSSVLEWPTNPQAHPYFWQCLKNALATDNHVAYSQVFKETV
Method in brief: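 HEK293 cells stably transfected with human TLR7 and an NF-kB-driven SEAP reporter; agonist activity read as reporter output and expressed as EC50.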

[2] = Half life in human plasma by […] analysis
[3] = test system: Rattus norvegicus; assay: Induction of IFN secretion in Brown Norway rat plasma at 0.1 mg/kg, intratracheally measured after 2 to 24 hrs by CPE reduction assay; assay type: organism-based; design: dose 0.1 mg/kg, route endotracheal; conditions: in vivo, inhaled_or_intranasal
[4] = test system: PBMC; assay: Induction of type 1 IFN secretion in human PBMC at 100 nM after 18 hrs by ELISA; assay type: cell-based; conditions: 0.1 µM
[5] = test system: Rattus norvegicus; assay: Induction of IFN secretion in Brown Norway rat plasma at up to 10 mg/kg, intratracheally measured after 2 to 24 hrs by CPE reduction assay; assay type: organism-based; design: dose 10 mg/kg, route endotracheal; conditions: in vivo, inhaled_or_intranasal
[6] = test system: PBMC; assay: Induction of type 1 IFN secretion in human PBMC at 300 nM after 18 hrs by ELISA; assay type: cell-based; conditions: 0.3 µM
[7] = test system: PBMC; assay: Induction of type 1 IFN secretion in human PBMC at 30 nM after 18 hrs by ELISA; assay type: cell-based; conditions: 0.03 µM
[8] = test system: PBMC; assay: Induction of type 1 IFN secretion in human PBMC at 10 nM after 18 hrs by ELISA; assay type: cell-based; conditions: 0.01 µM
[9] = test system: PBMC; assay: Induction of type 1 IFN secretion in human PBMC at 1000 nM after 18 hrs by ELISA; assay type: cell-based; conditions: 1 µM
[10] = test system: Rattus norvegicus; assay: Antiinflammatory activity in ovalbumin and […] hydroxide adjuvant-sensitized Brown Norway rat assessed as inhibition of allergen-induced eosinophils influx at 1 mg/kg, intratracheally administered 2 hrs before allergen challenge measured after 24 hrs; assay type: functional, organism-based; design: dose 1 mg/kg
[11] = test system: PBMC; assay: Induction of type 1 IFN secretion in human PBMC at 3000 nM after 18 hrs by ELISA; assay type: cell-based; conditions: 3 µM
Method in brief: (§1)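 Human peripheral blood mononuclear cells incubated with compound; IFN in culture supernatants quantified by human ELISA.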

[12] = test system: PBMC; assay: Induction of type 1 IFN secretion in human PBMC at 10000 nM after 18 hrs by ELISA; assay type: cell-based; conditions: 10 µM; method in brief: as §1
[13] = test system: Rattus norvegicus; assay: Antiinflammatory activity in ovalbumin and […] hydroxide adjuvant-sensitized intratracheally dosed Brown Norway rat assessed as inhibition of allergen-induced eosinophils influx administered 2 hrs before allergen challenge measured after 24 hrs; assay type: functional, organism-based
[14] = molecular target: T2, Toll-like receptor 8 (Homo sapiens, UniProt Q9NR97); assay: Agonist activity at TLR8; assay type: functional
T2 sequence (Q9NR97 whole entry): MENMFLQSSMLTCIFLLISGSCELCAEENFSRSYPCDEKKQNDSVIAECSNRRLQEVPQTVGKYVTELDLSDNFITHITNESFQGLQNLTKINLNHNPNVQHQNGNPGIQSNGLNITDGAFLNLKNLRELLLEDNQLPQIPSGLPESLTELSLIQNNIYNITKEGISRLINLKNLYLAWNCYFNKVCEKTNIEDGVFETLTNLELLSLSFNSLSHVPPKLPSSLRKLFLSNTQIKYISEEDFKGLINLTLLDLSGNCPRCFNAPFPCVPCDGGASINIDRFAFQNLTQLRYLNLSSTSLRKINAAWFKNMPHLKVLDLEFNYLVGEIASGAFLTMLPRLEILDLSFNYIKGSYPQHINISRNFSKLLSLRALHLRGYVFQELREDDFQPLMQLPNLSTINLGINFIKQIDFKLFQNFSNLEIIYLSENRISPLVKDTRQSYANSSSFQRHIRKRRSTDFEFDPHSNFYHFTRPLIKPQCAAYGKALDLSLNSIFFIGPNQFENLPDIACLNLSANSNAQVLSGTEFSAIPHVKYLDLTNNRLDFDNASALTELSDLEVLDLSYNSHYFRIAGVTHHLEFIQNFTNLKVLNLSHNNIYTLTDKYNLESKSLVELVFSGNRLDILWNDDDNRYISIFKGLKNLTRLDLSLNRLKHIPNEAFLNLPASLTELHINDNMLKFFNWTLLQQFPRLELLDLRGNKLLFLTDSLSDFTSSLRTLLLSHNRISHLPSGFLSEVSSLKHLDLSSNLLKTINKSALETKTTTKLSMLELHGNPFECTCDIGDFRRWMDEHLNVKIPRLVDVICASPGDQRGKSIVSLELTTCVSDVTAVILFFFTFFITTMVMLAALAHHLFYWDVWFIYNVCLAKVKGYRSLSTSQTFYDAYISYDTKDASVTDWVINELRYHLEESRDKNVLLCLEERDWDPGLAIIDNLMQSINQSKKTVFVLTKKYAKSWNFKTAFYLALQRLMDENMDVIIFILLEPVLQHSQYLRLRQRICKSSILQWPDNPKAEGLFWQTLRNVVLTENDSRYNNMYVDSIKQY

[15] = test system: PBMC; assay: Induction of type 1 IFN secretion in human PBMC at 3 nM after 18 hrs by ELISA; assay type: cell-based; conditions: 0.003 µM
[16] = Half life in rat plasma by […] analysis; assay type: ADME, cell-free

Structure (SMILES)	EC50 [1] [nM]	half-life [2] [min]	also measured
CCCCOc1nc(N)c2[nH]c(=O)n(Cc3ccc(C(=O)OC)cc3)c2n1	72.9	> 98	
CCCCOc1nc(N)c2[nH]c(=O)n(Cc3cccc(CCC(=O)OC)c3)c2n1	87.5	> 98	
CCOCc1nc2c(N)nc3ccccc3c2n1CC(C)(C)O [RESIQUIMOD]			Activity [3]: Toxic; Activity [4]: 5.61 nM; Activity [5]: Non-toxic; Activity [6]: 7.26 nM; Activity [7]: 1.25 nM; Activity [8]: < 1.25 nM; Activity [9]: 7.75 nM; Activity [10]: Active
CCCCOc1nc(N)c2[nH]c(=O)n(Cc3ccc(CC(=O)OC)cc3)c2n1	10.3	21.9	
CCCCOc1nc(N)c2[nH]c(=O)n(Cc3cccc(CC(=O)O)c3)c2n1			Activity [4]: < 1.25 nM; Activity [11]: 1.25 nM; Activity [12]: 1.25 nM; Activity [6]: < 1.25 nM; Activity [7]: < 1.25 nM; Activity [9]: < 1.25 nM
CCCCOc1nc(N)c2[nH]c(=O)n(Cc3ccc(OC)c(CC(=O)OC)c3)c2n1	8.1	> 98	
COCCOc1nc(N)c2[nH]c(=O)n(Cc3ccccc3)c2n1	399		
COCCOc1nc(N)c2[nH]c(=O)n(Cc3cccc(CC(=O)OC)c3)c2n1	312	1.4	
CCCCOc1nc(N)c2[nH]c(=O)n(Cc3cc(CC(=O)OC)ccc3OC)c2n1	108	98	
CCCCOc1nc(N)c2[nH]c(=O)n(Cc3ccc(F)c(CC(=O)OC)c3)c2n1	25.7	13.1	
CCCCOc1nc(N)c2[nH]c(=O)n(Cc3cccc(CC(=O)OC)c3)c2n1	50.1	2.6	Activity [13]: Dose-dependent effect; EC50 [14]: > 10000 nM; Activity [4]: 8.17 nM; Activity [15]: < 1.25 nM; half-life [16]: < 0.04 min; Activity [6]: 8.37 nM; Activity [7]: 4.71 nM; Activity [8]: 1.61 nM; Activity [9]: 6.2 nM

Further lines, with some results ahead:

EC50 [1] [nM]	half-life [2] [min]	Structure (SMILES)	also measured
467	> 98	CCCCOc1nc(N)c2[nH]c(=O)n(Cc3ccccc3CC(=O)OC)c2n1	
609	> 98	CCCCOc1nc(N)c2[nH]c(=O)n(Cc3ccccc3C(=O)OC)c2n1	
188	9	CCCCOc1nc(N)c2[nH]c(=O)n(Cc3cccc(CC(=O)OCC)c3)c2n1	
51.5	> 98	CCCCOc1nc(N)c2[nH]c(=O)n(Cc3cccc(C(=O)OC)c3)c2n1	
75	> 98	CCCCOc1nc(N)c2[nH]c(=O)n(Cc3cccc(C(C)C(=O)OC)c3)c2n1 (stereo unspecified)	
63.7		CCCCOc1nc(N)c2nc(O)n(Cc3ccccc3)c2n1	
